Sampled rows, rich in hits. Any-hit rate of the full collection: about 4.5%.
PfM18AAP inh-1: PfM18AAP inhibitors, malaria aminopeptidase, primary screen, biochemical, QFRET, recombinant enzyme. M18 aspartyl aminopeptidase (Plasmodium falciparum 3D7). 290,000 compounds, 1.2% hits. AID 1822, 2009. H-Glu-NHMec fluorogenic cleavage. inhibition, % at 7.35 µM;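 active means inhibition above the campaign mean inhibition over all tested compounds plus 3 SD, cut at about 28% in these data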;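 further: 0% = plate median of test compound wells and 100% = 2 mM ZnCl2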
XBP1 UPR activ: activators of adaptive XBP1 UPR arm, primary screen, cell-based, CHO-XBP1 luciferase reporter, luminescence, uHTS; IRE1-XBP1 UPR activation; percent of tunicamycin response, DMSO as zero; 330,000 compounds, 0.33% hits; activation, % at 20 µM;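 active means versus positive control, 20 µM dose yields 30% or more activation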;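 further: 100% = tunicamycin at 10 µg/mL and 0% = DMSO only wells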
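assay system = CHO-XBP1 luciferase reporter cells | amount = 1000 cells/well | buffer or medium = F12 plus 10% FBS | compound dosing = single point, 20 µM final compound, 1% DMSO | incubation = 16-18 h cell attachment at 37 °C, then 6 h compound exposure | detection = Steady-Glo luminescence read | controls = tunicamycin 10 µg/mL and vehicle-only wells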
UPR CHOP act: activators of apoptotic CHOP UPR arm, primary screen, cell-based, CHO-CHOP luciferase reporter, luminescence, uHTS; activation, % at 10 µM; UPR activation; percent of tunicamycin response over DMSO baseline; 330,000 compounds, 0.34% hits;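 active means at 10 µM dose, activation of 40% or more, normalized to positive control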;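 further: 100% = tunicamycin at 10 µg/mL and 0% = DMSO alone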
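measured by = luciferase luminescence | assay system = CHO-CHOP cells, stable luciferase reporter of PERK-eIF2a-CHOP signalling | amount = 500 reporter cells seeded per well | timing = 6 h compound exposure at 37 °C after overnight seeding | controls = positive tunicamycin 10 µg/mL, negative DMSO alone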
CHOP inhibitor: inhibitors of CHOP promoter induction, primary screen, cell-based, unfolded protein response, luciferase reporter | CHO-K1 CHOP-promoter luciferase, tunicamycin-induced, 15-18 h | inhibition, % at 10 µM | 220,000 compounds, 3.8% hits;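 active means compounds that reduced the stress-induced luciferase reporter signal by more than about 70% of percent inhibition, limit read from the data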;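 further: 0% = tunicamycin plus vehicle and 100% = wells without tunicamycin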
NS3 helicase inh: inhibitors of HCV NS3 helicase, primary screen, biochemical, Cy5 molecular beacon fluorescence; Hepatitis C virus NS3 helicase; NS3 helicase DNA unwinding; inhibition, % at 10.9 µM; 290,000 compounds, 0.56% hits; AID 1800, 2009;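 active means inhibition above the mean of all tested compounds plus 3 SD, set per campaign, cut at about 35% in these data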;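 further: 0% = DMSO wells and 100% = thioflavine S control wells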
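System: HCV NS3 helicase fragment; control set: DMSO and thioflavine S; technique: Cy5 fluorescence at 0 and 60 min, beacon hairpin quenching; reagent: beacon DNA duplex substrate plus ATP; replicates: singlicate; schedule: 1 h reaction at 25 °C, ATP-initiated; medium: MOPS buffer pH 6.5 with MgCl2, DTT, Tween20, BSA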
p97 inhibitor: inhibitors of human p97 ATPase, primary screen, biochemical; recombinant p97 ATPase, Kinase-Glo ATP luminescence, 3 h; inhibition, % at 8 µM; 220,000 compounds, 0.42% hits; Transitional endoplasmic reticulum ATPase (Homo sapiens), P55072; in the data active means inhibition above about 15%;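 further: 0% = DMSO vehicle and 100% = wells lacking enzyme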
Target sequence (P55072 whole entry, looked up): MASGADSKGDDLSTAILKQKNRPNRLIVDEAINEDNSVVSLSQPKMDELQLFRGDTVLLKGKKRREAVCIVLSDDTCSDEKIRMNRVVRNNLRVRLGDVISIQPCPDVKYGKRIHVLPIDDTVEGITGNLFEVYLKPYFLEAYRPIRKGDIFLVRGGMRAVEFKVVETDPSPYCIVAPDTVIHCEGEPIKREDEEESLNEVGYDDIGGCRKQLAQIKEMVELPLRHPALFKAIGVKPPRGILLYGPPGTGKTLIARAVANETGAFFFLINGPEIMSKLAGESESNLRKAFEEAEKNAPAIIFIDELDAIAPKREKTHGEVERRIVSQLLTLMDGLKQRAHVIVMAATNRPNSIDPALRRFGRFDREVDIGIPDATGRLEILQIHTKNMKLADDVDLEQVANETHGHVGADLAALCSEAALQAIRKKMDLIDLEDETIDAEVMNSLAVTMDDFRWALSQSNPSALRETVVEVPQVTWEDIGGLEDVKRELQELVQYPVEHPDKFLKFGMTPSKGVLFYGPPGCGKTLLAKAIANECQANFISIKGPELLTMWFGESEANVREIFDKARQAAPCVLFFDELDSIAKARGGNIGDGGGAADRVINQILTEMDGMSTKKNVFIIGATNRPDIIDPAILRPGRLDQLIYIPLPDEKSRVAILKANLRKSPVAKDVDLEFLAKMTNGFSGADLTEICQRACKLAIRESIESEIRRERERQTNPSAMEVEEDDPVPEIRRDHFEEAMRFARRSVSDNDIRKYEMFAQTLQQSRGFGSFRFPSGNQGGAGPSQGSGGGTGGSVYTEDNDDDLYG
NS3 hel confirm: HCV NS3 helicase inhibitors, retest, confirmation, biochemical, Cy5 molecular beacon fluorescence, triplicate. inhibition, % at 10.9 µM. NS3 helicase DNA unwinding. 1,600 compounds, 31% hits. AID 1943, 2009. shares compounds with NS3 helicase inh;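 active means inhibition above the mean of all tested compounds plus 3 SD, cutoff set per campaign, cut at about 36% in these data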
FID counter trip: compounds displacing fluorescent DNA intercalator, artefact control for HCV NS3 helicase inhibitor project, biochemical, FID fluorescence, triplicate | shares compounds with NS3 helicase inh | DNA fluorescent intercalator displacement | inhibition, % at 7.9 µM | 1,600 compounds, 4% hits; in the data active means inhibition above about 37%;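 further: 0% = vehicle and 100% = reference compound; higher means more displacement of ethidium bromide from the DNA hairpin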
DNA FID DR: compounds displacing fluorescent intercalator from DNA, dose response, counter-screen for HCV NS3 helicase inhibitor project, biochemical, fluorescence | AID 2172, 2009 | shares compounds with NS3 helicase inh | IC50, µM | 120 tested, under 10 active | fluorescent intercalator displacement from DNA; call rule not given here
PfM18AAP inh-2: PfM18AAP inhibitors, malaria aminopeptidase, confirmation, biochemical, QFRET, recombinant enzyme, triplicate. shares compounds with PfM18AAP inh-1. H-Glu-NHMec fluorogenic cleavage. inhibition, % at 7.35 µM. 2,400 compounds, 28% hits;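 active means mean inhibition over replicate wells above the hit cutoff set for the earlier primary screen, cut at about 29% in these data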;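 further: 0% = median of test compound wells and 100% = 2 mM ZnCl2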
CTSL1 counter: cathepsin L1 inhibitors, retest, confirmation, counter-screen for PFM18AAP inhibitor project, biochemical, QFRET, triplicate | shares compounds with PfM18AAP inh-1 | purified cathepsin L1, Z-Leu-Arg-MCA fluorescence | inhibition, % at 5.96 µM | 2,400 tested, under 10 active | AID 2178, 2009;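 active means average inhibition across replicates above the hit cutoff set in the earlier primary screen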;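 further: 0% = median of test compound wells and 100% = Z-Phe-Ala-diazomethylketone 1 µM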
UPR CHOP confirm: activators of apoptotic CHOP UPR arm, confirmation, cell-based, CHO-CHOP luciferase reporter, single concentration. CHO-CHOP cells, CHOP-luciferase reporter luminescence; percent of tunicamycin response, DMSO as zero. activation, % at 10 µM. 1,000 compounds, 64% hits. shares compounds with UPR CHOP act; in the data active means activation above about 33%;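 further: 0% = DMSO wells and 100% = tunicamycin 10 µg/mL wells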
XBP1 UPR conf: IRE1-XBP1 UPR arm activators, confirmation, cell-based, CHO-XBP1 luciferase reporter, luminescence, single concentration; shares compounds with XBP1 UPR activ; activation, % at 20 µM; 1,000 compounds, 63% hits; AID 485299, 2010;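 active means reporter signal at least 30% of the positive control's activation in two or more of four replicate wells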;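 further: plate controls were DMSO negative control for no effect and tunicamycin 10 µg/mL positive control for full effect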
Numbers without * were called inactive; nt = no result shown.

SMILES	PfM18AAP inh-1	XBP1 UPR activ	UPR CHOP act	CHOP inhibitor	NS3 helicase inh	p97 inhibitor	PfM18AAP inh-2	CTSL1 counter	others
O=C(COc1ccccc1)N/N=C/c1ccc([N+](=O)[O-])o1	39*	8	10	-85	41*	-3	-20	7	NS3 hel confirm=-7;FID counter trip=15
Oc1ccc(/C=N/Nc2cc(N3CCCC3)nc(N3CCCC3)n2)cc1O	40*	18	126*	12	56*	4	27	4	NS3 hel confirm=8;FID counter trip=23;UPR CHOP confirm=124*
NC(=S)N/N=C/c1ccc(C23CC4CC(CC(C4)C2)C3)cc1	6	60*	33	nt	56*	nt	nt	nt	NS3 hel confirm=37*;FID counter trip=-6;DNA FID DR=>79;XBP1 UPR conf=64*
COC(=O)Oc1ccc(/C=C/C(=O)OC(C)C)cc1OC(=O)OC	72*	14	131*	1	8	6	43*	-6	UPR CHOP confirm=61*
N#C/C(=C\c1ccc(O)c(O)c1)S(=O)(=O)c1ccccc1	51*	-4	-2	10	38*	8	24	5	NS3 hel confirm=58*;FID counter trip=17;DNA FID DR=>79
COc1ccccc1CCNC(=O)CSc1ccc(-c2cccs2)nn1	0	1	-2	25	45*	0	nt	nt	NS3 hel confirm=-10;FID counter trip=-14
Oc1ccc(-c2csc(Nc3cccc4ccccc34)n2)cc1O	55*	10	131*	nt	42*	nt	25	-13	NS3 hel confirm=-21;FID counter trip=12;UPR CHOP confirm=142*
Cc1ccc(NC(=O)C2CC(=O)N(C(C)C)C2)cc1C (configuration not stated)	1	-2	1	nt	0	nt	nt	nt
CC(C)(C)c1ccc(OCc2ccc(C(=O)N/N=C/c3ccc(O)c(O)c3)cc2)cc1	36*	20	41*	28	9	4	-5	-6	UPR CHOP confirm=27
CCCCCOc1ccc(N2C(=O)CC(N(O)c3ccccc3)C2=O)cc1 (configuration not stated)	4	-1	112*	38	45*	-3	nt	nt	NS3 hel confirm=7;FID counter trip=4;UPR CHOP confirm=143*
Cc1nn(-c2ccc(Cl)cc2)c(NC(=O)C(C)C)c(-c2ccccc2)c1=O	1	5	-2	-11	0	-7	nt	nt
O=C(C1CCC(Cn2c(=S)[nH]c3ccccc3c2=O)CC1)N1CCN(c2ccccc2)CC1 (configuration not stated)	3	-2	1	nt	-14	2	nt	nt
NC(=O)C1(N2CCCCC2)CCN(C(=S)Nc2ccccc2)CC1	3	-1	-1	0	2	2	nt	nt
CCOC(=O)CC1=C(C(=O)OCC)C(c2cccs2)C(C#N)=C(N)O1 (configuration not stated)	0	-7	-4	22	7	-3	nt	nt
CCC(=O)NC(c1ccccc1Cl)c1c(O)ccc2ccccc12 (configuration not stated)	9	-4	-1	20	-7	4	nt	nt
Oc1ccc(-c2cn3ccccc3n2)cc1O	70*	-1	155*	nt	-1	nt	58*	-2	UPR CHOP confirm=33*
COc1cccc(NC(=O)NC2(C(F)(F)F)Oc3ccccc3O2)c1	67*	5	-1	52	3	-3	34*	-1
CC(=O)N1CCN(CC(=O)Nc2ccccc2Sc2ccc(Cl)cc2)CC1	-2	0	0	17	-8	1	nt	nt
COc1cc2c(cc1OC)C(c1ccc(-c3ccc(Cl)cc3Cl)o1)=NCC2	-3	2	-1	64	-69	-5	nt	nt
O=c1cc2oc3cc(O)c(O)cc3c(-c3ccccc3[N+](=O)[O-])c-2cc1O	59*	34*	-2	nt	64*	nt	49*	-1	NS3 hel confirm=109*;FID counter trip=31;DNA FID DR=>79;XBP1 UPR conf=35*
Cc1ccc(CNC(=O)C2CCCN(S(=O)(=O)c3c(C)noc3/C=C/N(C)C)C2)cc1 (configuration not stated)	-4	-4	1	-14	-3	4	nt	nt
O=C1NC(c2ccccc2)=C(c2nc3ccccc3s2)C(c2ccccc2)N1 (configuration not stated)	11	3	-1	37	39*	-1	nt	nt	NS3 hel confirm=-5;FID counter trip=-13
Cc1cc(C)n(CC(=O)NNC(=O)C2CC(=O)N(Cc3ccccc3Cl)C2)n1 (configuration not stated)	6	-4	0	nt	6	nt	nt	nt
O=C(CN(Cc1ccccc1Cl)C(=O)c1csnn1)NCCc1ccccc1	4	-5	0	nt	0	nt	nt	nt
CCOC(=O)N1CCN(C(=O)c2ccc(Cl)c(NC(=O)c3cccs3)c2)CC1	nt	0	1	nt	nt	nt	nt	nt
SMILES	PfM18AAP inh-1	XBP1 UPR activ	UPR CHOP act	CHOP inhibitor	NS3 helicase inh	p97 inhibitor	PfM18AAP inh-2	CTSL1 counter	others
CC(=O)O/N=C(\N)c1ccc(-c2csnn2)cc1	2	7	1	3	6	9	nt	nt
CN(CC(=O)Nc1ccccc1Br)C(=O)c1cccn1C	nt	0	1	nt	nt	nt	nt	nt
Cc1cccnc1Nc1nc(-c2ccc(O)c(O)c2)cs1	79*	30*	155*	-8	5	1	55*	4	UPR CHOP confirm=114*;XBP1 UPR conf=43*
CCCCOc1ccc(N2C(=O)CC(N(O)c3ccccc3)C2=O)cc1 (configuration not stated)	7	4	146*	8	37*	-4	nt	nt	NS3 hel confirm=-2;FID counter trip=13;UPR CHOP confirm=165*
Cc1ccc(-n2c(C)cc(/C=N/Nc3ccc([N+](=O)[O-])cn3)c2C)cc1	-4	-3	2	30	24	-2	nt	nt
Cc1ccnc(Nc2nc(-c3ccc(O)c(O)c3)cs2)c1	62*	0	76*	nt	-10	nt	47*	-1	UPR CHOP confirm=181*
O=[N+]([O-])c1cc2c(cc1/C=N/n1cnnc1)OCO2	39*	3	-1	6	-2	2	-22	-3
Cc1ncc(CO)c(CNc2ccc(Oc3ccccc3)cc2)c1O	3	-5	0	nt	-14	nt	nt	nt
